B1: tRNA (parent)
chain: GUUCCGUUGGCGUAAUGGUAACGCGUCUCCCUCCUAAGGAGAAGACUGCGGGUUCGAGUCCCGUACGGAACG

38 variants from the RNAGym collection of RNA variant scans (doi:10.1126/science.aae0568) can be followed below.

This sample holds only a part of the variants without activity.

In the data set the parent is B1. Put plainly: yeast fitness relative to wild type (ratio to wild type); higher = fitter; tRNA-Arg(CCU), competitive growth, 37 C, YPD. The gist of the method: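 Amplicons of the tRNA-Arg(CCU) gene were sequenced, 100-nucleotide paired-end, from the start population and from each end population of a pooled yeast competition. The competition, in six parallel replicates, lasted 24 hours in YPD at 37°C. Fitness relative to wild type was calculated from changes in genotype frequencies. Genotypes had to have ≥ 100 starting reads, and estimates < 0.5 were set to 0.5.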
Consider GUUCCGUUGGCGUAAUGGUAACGCGUCUCCCUCCUACGGAGAAGACUGCGGGUUCGAGUCCCGGACGGAACG [A37C U64G], for which the yeast fitness is 0.684.

As to GUUCCGUUGGCGUAAUGGUAACGCGUCUCCCUCCUACAGAGAAGACUGCGGGUUAGAGUCCCGUCCGGAACG [A37C G38A C55A A65C], the yeast fitness was at most 0.5.

For GUUCCGUUGGCGUAAUGGUAACGCGUCUCCCUCCUACCGAGAAGACUGCGGGUUUGAGUCCCGUACGGAACG [A37C G38C C55U], the yeast fitness was at most 0.5.

GUUCCGUUGGCGUAAUGGUAACGCGUCUCCCUCCUACGGAGAAAACUGCGGGUUCGAGUCCCGUACGGAACG [A37C G44A]: the yeast fitness was found to be 0.776.

With GUUCCGUUGGCGUAAUGGUAACGCGUCUCCCUCCUACAGAGAAGACUGCGGGUUCGAGUCCCAUACGGAACG [A37C G38A G63A], the yeast fitness came out at 0.549.

For GUUCCGUUGGCGUAAUGGUAACGCGUCUCCCUCCUACGGAGAAGACUGUGGGUUUGAGUCCCAUACCGAACG [A37C C49U C55U G63A G67C], the yeast fitness is at most 0.5.

As to GUUCCGUUGGCGUAAUGGUAACGCGUCUCCCUCCUAGGGAGCAGACUGCGGGUUGGAGUCCCGUACGCAACG [A37G A42C C55G G68C], the yeast fitness is at most 0.5.

Consider GUUCCGUUGGCGUAAUGGUAACGCGUCUCCCUCCUACGGAAAAGACUGCGGGUUCGAGUCCCGUACGGAACG [A37C G41A], for which the yeast fitness came to 1.01.

For GUUCCGUUGGCGUAAUGGUAACGCGUCUCCCUCCUAGGGAGAGGACUGCGGGUUAAAGUCCCGUACGGAACG [A37G A43G C55A G56A], the yeast fitness was 0.6.

On to GUUCCGUUGGCGUAAUGGUAACGCGUCUCCCUCCUAGGGUGAAGACUGAGGGUUCGUGUCCCGUACGGAACG [A37G A40U C49A A57U], for which the yeast fitness was at most 0.5.

For GUUCCGUUGGCGUAAUGGUAACGCGUCUCCCUCCUACGGAGAAGACUGCGGGUUUGAGUCCCAUACCGAACG [A37C C55U G63A G67C], the yeast fitness was found to be 0.617.

Take GUUCCGUUGGCGUAAUGGUAACGCGUCUCCCUCCUACGGAGAAGACUGUGGGUGCGAGUCCCGUACGGAACG [A37C C49U U54G]: the yeast fitness is at most 0.5.

Consider GUUCCGUUGGCGUAAUGGUAACGCGUCUCCCUCCUACGGAGAAGACUGGGGGUUCGAGUCCCGUACGGAACG [A37C C49G], for which the yeast fitness was 0.729.

For the variant GUUCCGUUGGCGUAAUGGUAACGCGUCUCCCUCCUAGGGAGCAGACUGCGGGUUCGAGUCCCGUCCGGCACG [A37G A42C A65C A69C], the yeast fitness is 0.616.

Take GUUCCGUUGGCGUAAUGGUAACGCGUCUCCCUCCUACGGAGAAGACUGCGGGUUCGAGUCCCCUACGGAACG [A37C G63C]: the yeast fitness was determined as 0.663.

Turning to GUUCCGUUGGCGUAAUGGUAACGCGUCUCCCUCCUACGGAGAAGACUGCGGGUUCGAGUCCCAUACGGAACG [A37C G63A], the yeast fitness is 0.612.

In the case of GUUCCGUUGGCGUAAUGGUAACGCGUCUCCCUCCUAGGGAGAGGACUGCGGGUUCGAGUCCCGUACGGUACG [A37G A43G A69U], the yeast fitness is 0.802.

Turning to GUUCCGUUGGCGUAAUGGUAACGCGUCUCCCUCCUACGGAGAAGACUGCGGGUUCGAGUACCGUACGGAGCG [A37C C60A A70G], the yeast fitness was found to be 0.592.

On to GUUCCGUUGGCGUAAUGGUAACGCGUCUCCCUCCUAGGGAGAAGACUGCGGGUUCGAGUCCCGUACGGAACG [A37G], for which the yeast fitness was 0.734.

As for GUUCCGUUGGCGUAAUGGUAACGCGUCUCCCUCCUAGGGAGAAGCAUGCGGGUUCGAGUCCCGUACGGAACG [A37G A45C C46A], the yeast fitness was determined as 0.579.

As to GUUCCGUUGGCGUAAUGGUAACGCGUCUCCCUCCUACGGAGAAGACUGCGGGUUCGAGUCCUGUAGGGAACG [A37C C62U C66G], the yeast fitness is at most 0.5.

As for GUUCCGUUGGCGUAAUGGUAACGCGUCUCCCUCCUACGGAGAAGACUGCGGGUUCGAGUCCUGUACGGAUCG [A37C C62U A70U], the yeast fitness is at most 0.5.

Turning to GUUCCGUUGGCGUAAUGGUAACGCGUCUCCCUCCUACGGAGAAGACUGCGGGUUGAAGUCCCGUACGGCACG [A37C C55G G56A A69C], the yeast fitness was at most 0.5.

In the case of GUUCCGUUGGCGUAAUGGUAACGCGUCUCCCUCCUACGGAGAAGACUGCGGGUUCGAGUCCGGUACGGCACG [A37C C62G A69C], the yeast fitness was at most 0.5.

For GUUCCGUUGGCGUAAUGGUAACGCGUCUCCCUCCUACGGAGAAGACUGUGAGUUCGAGUCCCGUACGGAACG [A37C C49U G51A], the yeast fitness was at most 0.5.

For GUUCCGUUGGCGUAAUGGUAACGCGUCUCCCUCCUAGGGCGAAGACUGCGGGUUCGAGUCGCGUACGGUACG [A37G A40C C61G A69U], the yeast fitness is at most 0.5.

Turning to GUUCCGUUGGCGUAAUGGUAACGCGUCUCCCUCCUACGCAGAAGACUGCGGGUUCGAGUCCCGUUCGGAACG [A37C G39C A65U], the yeast fitness was at most 0.5.

As to GUUCCGUUGGCGUAAUGGUAACGCGUCUCCCUCCUAGGGGGAGGACUGCGGCUUCGAGGCCCGUACGGAACG [A37G A40G A43G G52C U59G], the yeast fitness was at most 0.5.

Turning to GUUCCGUUGGCGUAAUGGUAACGCGUCUCCCUCCUACGGAGAAGACUGCGGGUUCGAAUCCCGUACGGAACG [A37C G58A], the yeast fitness was found to be 0.844.

For the variant GUUCCGUUGGCGUAAUGGUAACGCGUCUCCCUCCUACGCAGAAGACUGCCGGUUCGAGUCCCGUACGGAACG [A37C G39C G50C], the yeast fitness is at most 0.5.

In the case of GUUCCGUUGGCGUAAUGGUAACGCGUCUCCCUCCUACGGAGAAGAGUGCGAAUUCGAGUCCCGUACGGAACG [A37C C46G G51A G52A], the yeast fitness is at most 0.5.

With GUUCCGUUGGCGUAAUGGUAACGCGUCUCCCUCCUAGGGGGAAGUCUGCGGGUUCGAGUCCCGUACGGAACG [A37G A40G A45U], the yeast fitness was 0.566.

Take GUUCCGUUGGCGUAAUGGUAACGCGUCUCCCUCCUACGGAAAAGACUGCGGGUUCGAGUCCCGUACGGACCG [A37C G41A A70C]: the yeast fitness is at most 0.5.

Turning to GUUCCGUUGGCGUAAUGGUAACGCGUCUCCCUCCUACGGAGAAGACUGCGGCUUCGAGUCCCGUACGGAACG [A37C G52C], the yeast fitness turned out to be 0.537.

For GUUCCGUUGGCGUAAUGGUAACGCGUCUCCCUCCUACGGAGAAGAUUGCGGGUUCGAGUCCCGUACGGCACG [A37C C46U A69C], the yeast fitness stood at 0.682.

Turning to GUUCCGUUGGCGUAAUGGUAACGCGUCUCCCUCCUACGGAAAAGACUGUGGGUUCGAGUGCCGUACGGAACG [A37C G41A C49U C60G], the yeast fitness was at most 0.5.

On to GUUCCGUUGGCGUAAUGGUAACGCGUCUCCCUCCUAGGGAGUAGACUCUGGGUUCGAGUCCCGUACGGAACG [A37G A42U G48C C49U], for which the yeast fitness came out at 0.599.

In the case of GUUCCGUUGGCGUAAUGGUAACGCGUCUCCCUCCUACGGAGAAGACUGGGGGUUCGCGUCCCGUACGGAGCG [A37C C49G A57C A70G], the yeast fitness worked out at 0.516.
